The species entered for series [1] is Mus musculus. The experiment in a line: Selectivity ratio of IC50 for mouse SphK2 to recombinant mouse Snps2.
The species entered for series [2] is Mus musculus. The experiment in a line: Selectivity ratio of IC50 for mouse SphK1 to recombinant mouse Snps2.
Series [3] in a line: Half life in Sprague-Dawley rat plasma at 10 mg/kg, ip by LC-MS/MS analysis. It is filed as ADME, organism-based. Put shortly:
(§1)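 Single intraperitoneal dose to 4-week-old male rats (n = 4); vehicle 36.1% PEG400/9.1% ethanol/4.6% Solutol/50% H₂O. Tail-nick whole blood (ca. 70 μL) collected at 0, 0.5, 1, 2, 4, 6 and 24 h postdose. Plasma drug levels quantified by LC-MS/MS with an internal standard.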

Series [4] relates to Mus musculus. The experiment in a line: In vivo inactivation of Spns2 gene in C57BL/6j mouse assessed as decrease in plasma S1P at 20 mg/kg, ip measured after 4 hrs by LC-MS/MS analysis. It is filed as functional, organism-based. Summed up: (§2)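 Blood drawn 4 h postdose. Lymphocytes counted from 20 μL blood on a haematology analyzer; plasma S1P quantified by LC-MS/MS. Compared with vehicle-treated controls by t-test.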

Series [5] concerns the target T1, Sphingosine-1-phosphate transporter SPNS2 (Mus musculus) (UniProt Q91VM4).
T1 sequence (whole entry): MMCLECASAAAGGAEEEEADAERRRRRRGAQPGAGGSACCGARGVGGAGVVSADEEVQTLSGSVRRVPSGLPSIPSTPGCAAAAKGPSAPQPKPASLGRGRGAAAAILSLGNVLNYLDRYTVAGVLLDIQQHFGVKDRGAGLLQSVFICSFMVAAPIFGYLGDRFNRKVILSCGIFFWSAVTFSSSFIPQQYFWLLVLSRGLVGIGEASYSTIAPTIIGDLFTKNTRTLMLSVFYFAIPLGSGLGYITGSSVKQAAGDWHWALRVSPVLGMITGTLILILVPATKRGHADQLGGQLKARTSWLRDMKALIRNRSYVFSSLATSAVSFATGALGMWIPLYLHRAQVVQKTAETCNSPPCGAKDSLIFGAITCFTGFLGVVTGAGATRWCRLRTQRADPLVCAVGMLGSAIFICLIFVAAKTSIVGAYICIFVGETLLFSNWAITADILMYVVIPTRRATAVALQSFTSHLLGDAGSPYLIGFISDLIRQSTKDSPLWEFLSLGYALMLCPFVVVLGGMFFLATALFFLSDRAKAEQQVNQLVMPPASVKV
The series is described as follows: Inhibition of mouse Spns2 transfected in human HeLa cells by measuring S1P release at 2 uM by LC/MS analysis relative to control. It is filed as cell-based. Put shortly: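 HeLa cells stably transfected with mouse Spns2 and selected with G418, grown to near confluence. Medium replaced with RPMI 1640/0.2% fatty acid-free BSA containing 1 mM 4-deoxypyridoxine, 2 mM NaF and 0.2 mM Na₃VO₄. Compound added to duplicate wells, incubated 18–20 h. Medium S1P measured by LC-MS/MS against d₇-S1P after TCA precipitation and methanol extraction. Inhibition expressed relative to no-inhibitor control.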

A further series has as its system Rattus norvegicus. The experiment in a line: In vivo inactivation of Spns2 gene in Sprague-Dawley rat assessed as decrease in circulating lymphocytes at 10 mg/kg, ip measured upto 24 hrs by blood analyzer. It is filed as functional. More on the design: scale not given: the % may be the effect or the level left. Put shortly: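 Male rats 4 weeks old (n = 4) received a single intraperitoneal dose in PEG400/ethanol/Solutol/water vehicle. Tail-nick blood sampled at 0, 0.5, 1, 2, 4, 6 and 24 h. Lymphocytes counted from 20 μL blood on a haematology analyzer; counts compared with time 0.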

In series [6] the test system is Mus musculus. The series is described as follows: In vivo inactivation of Spns2 gene in C57BL/6j mouse assessed as decrease in circulating lymphocytes at 20 mg/kg, ip measured after 4 hrs by blood analyzer. It is filed as functional, organism-based. Summed up: as §2
The nature of series [7]: Drug concentration in Sprague-Dawley rat plasma at 10 mg/kg, ip at 24 hrs by LC-MS/MS analysis. It is filed as ADME, organism-based. Summed up:
as §1

A short description of series [8]: Drug concentration in Sprague-Dawley rat plasma at 10 mg/kg, ip at 2 hrs by LC-MS/MS analysis. It is filed as ADME, organism-based. Put shortly: as §1
A further series concerns the target T2, Sphingosine kinase 2 (Mus musculus, UniProt Q9JIA7).
T2 sequence (Q9JIA7 whole entry): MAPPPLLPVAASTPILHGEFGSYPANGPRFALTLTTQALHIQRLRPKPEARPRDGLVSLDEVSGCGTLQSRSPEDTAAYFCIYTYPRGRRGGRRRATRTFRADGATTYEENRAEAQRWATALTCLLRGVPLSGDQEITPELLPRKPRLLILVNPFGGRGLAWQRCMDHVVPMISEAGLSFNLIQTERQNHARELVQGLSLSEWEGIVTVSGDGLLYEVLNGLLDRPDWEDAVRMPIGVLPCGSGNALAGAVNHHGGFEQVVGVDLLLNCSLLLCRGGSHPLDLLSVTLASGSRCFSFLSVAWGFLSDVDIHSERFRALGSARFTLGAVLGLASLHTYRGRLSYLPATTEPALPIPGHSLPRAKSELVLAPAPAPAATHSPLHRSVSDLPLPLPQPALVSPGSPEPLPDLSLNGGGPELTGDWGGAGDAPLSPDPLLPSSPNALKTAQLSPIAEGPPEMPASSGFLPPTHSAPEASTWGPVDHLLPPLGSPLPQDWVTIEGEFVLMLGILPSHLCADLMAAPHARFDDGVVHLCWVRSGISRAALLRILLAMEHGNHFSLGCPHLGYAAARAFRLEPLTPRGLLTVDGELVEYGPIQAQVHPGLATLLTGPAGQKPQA
The experiment in a line: Inhibition of recombinant mouse SphK2 transfected in HEK293T cells using D-erythro-sphingosine measured after 20 mins in presence of gamma-[p32]-ATP by autoradiography and liquid scintillation counting method. It is filed as cell-based. Summed up:
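Lysate of mouse SphK2 from baculovirus-infected Sf9 or transfected HEK293T cells (0.02–0.03 mg protein). Buffer: 20 mM Tris-Cl pH 7.4 with MgCl₂, phosphatase/protease inhibitors, 10% glycerol and 1 M KCl. Substrate 5 μM D-erythro-sphingosine, 10 μM γ-[³²P]ATP, compound 10–30,000 nM. Reaction run 20 min at 37 °C, then lipids extracted and separated by TLC. Product detected by autoradiography and quantified by scintillation counting; run in duplicate.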

The target in series [9] is T1, Sphingosine-1-phosphate transporter SPNS2 (Mus musculus). The experiment in a line: (§3) Inhibition of mouse Spns2 transfected in human HeLa cells by measuring S1P release by LC/MS analysis. It is filed as cell-based. The note with it: dose <= 5.0 µM, DDE = dose-dependent effect. Put shortly:
(§4)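 Mouse Spns2-transfected HeLa cells (G418-selected) held 18–20 h in RPMI 1640/0.2% fatty acid-free BSA containing 1 mM 4-deoxypyridoxine, 2 mM NaF and 0.2 mM Na₃VO₄ across a compound concentration series. Released S1P quantified by LC-MS/MS with d₇-S1P internal standard; IC50 calculated from the concentration–effect curve.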

Series [10] deals with T3, Sphingosine-1-phosphate transporter SPNS2 (Mus musculus, UniProt Q91VM4).
T3 sequence (Q91VM4 whole entry): T1 sequence (whole entry)
The series is described as §3. It is filed as cell-based. Put shortly: as §4

For another series, the target named is Sphingosine kinase 1 (Mus musculus, UniProt Q8CI15). The experiment in a line: Inhibition of recombinant mouse SphK1 transfected in HEK293T cells using D-erythro-sphingosine measured after 20 mins in presence of gamma-[p32]-ATP by autoradiography and liquid scintillation counting method. It is filed as cell-based.

The text below walks through data of ChEMBL document CHEMBL5154924, “Discovery of In Vivo Active Sphingosine-1-phosphate Transporter (Spns2) Inhibitors” (J Med Chem, 2022).

Molecules are shown by their SMILES. The source made the active and inactive calls. The calls are words filed in the database; no cut-off is given here. A value given as a limit tells only on which side of the number the result lay.

Chain of Sphingosine kinase 1 (Q8CI15 whole entry): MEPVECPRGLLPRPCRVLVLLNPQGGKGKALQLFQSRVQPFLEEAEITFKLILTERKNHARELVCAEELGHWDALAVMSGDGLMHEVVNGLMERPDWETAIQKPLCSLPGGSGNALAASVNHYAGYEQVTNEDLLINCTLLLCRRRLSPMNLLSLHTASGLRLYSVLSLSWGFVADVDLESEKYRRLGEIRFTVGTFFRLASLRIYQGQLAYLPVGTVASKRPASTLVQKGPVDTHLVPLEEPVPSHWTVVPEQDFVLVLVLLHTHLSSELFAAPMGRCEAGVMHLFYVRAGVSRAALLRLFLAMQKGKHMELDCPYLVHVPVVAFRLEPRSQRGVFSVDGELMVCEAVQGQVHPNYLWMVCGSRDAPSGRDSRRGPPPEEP

Broadly, the half-life is the time in which the quantity being followed falls by half. In general, inhibition refers to the percentage by which the read-out fell short of the control. In general, IC50 refers to the concentration that gives 50% inhibition. Consider `CCCCCCCCCCc1ccc(-c2noc(CCCN)n2)cc1.Cl`, for which the Ratio IC50 in the series filed under Mus musculus [1] and in the series filed under Mus musculus [2] was 15 each time. Moreover, the half-life in series [3] was > 8 h. In addition, the inhibition result with Mus musculus [4] and in the series on Mus musculus [6] was “Active” each time. The inhibition is 67% in series [5] and “Dde” in [9]. The Activity with Rattus norvegicus is 25%. Also, in series [7], the concentration at 24 h turned out to be 2 µM. In series [8], the concentration at 2 h was found to be 5 µM. Also, the IC50 on Sphingosine kinase 2 was 30 µM; in series [10] it was 1.93 µM; at Sphingosine kinase 1, ≥ 30 µM. In [5], `CCCCCCCCCCc1ccc(-c2noc(CC(O)CN3CCCCC3)n2)cc1` (stereo unspecified) displayed an inhibition of 2%. `CCCCCCCCCCc1ccc(-c2noc(CN3CCNCC3)n2)cc1` registered an inhibition in [5] of 19%. In [5], `CCCCCCCCCCc1ccc(-c2nnc(CCCN)o2)cc1` registered an inhibition of 59%.

`CCCCCCCCCCc1cccc(-c2noc(CCCN)n2)c1` registered an inhibition in series [5] of 26%. Take `CCCCCCCCCCc1ccc(-c2noc(C3CNC3)n2)cc1`: the inhibition in series [5] is 65%. Same read-out and setting: in the case of `CCCCCCCCCCc1ccc(-c2noc([C@H](CCCCN)NC(C)=O)n2)cc1` it was 40%; in that of `CCCCCCCCCc1ccc(-c2noc(CCCN)n2)cc1`, 61%. Molecule `CCCCCCCCCCc1ccc(-c2noc(CC(CN)OC(C)=O)n2)cc1` (stereo unspecified) showed an inhibition in [5] of 0%. Regarding `CCCCCCCCCCc1ccc(-c2noc(CCCN(C)C)n2)cc1`, the inhibition in series [5] worked out at 8%. On the same count and under the same terms, in the case of `CCCCCCCCCCc1ccc(-c2noc(C[C@@H]3CCNC3)n2)cc1` it was 44%. On the same count and under the same terms, in the case of `CCCCCCCCCCc1ccc(-c2noc(CCCN3CCOCC3)n2)cc1` it was 2%; in that of `CCCCCCCCC(=O)Nc1ccc(-c2noc(CCCN)n2)cc1`, 35%; in that of `CCCCCCCCCCc1ccc(-c2noc(CC(O)CN3CCCC3)n2)cc1` (stereo unspecified), 21%. The molecule `CCCCCCCCCCc1ccc(-c2noc(C[C@H](C)N)n2)cc1` registered an inhibition in series [5] of 44%. For the molecule `CCCCCCCCCOc1ccc(-c2noc(CCCN)n2)cc1`, the inhibition in series [5] came to 49%.

`CCCCCCCCCCc1ccc(-c2csc(CCCN)n2)cc1` showed an inhibition in series [5] of 45%. The molecule `CCCCCCCCCCc1ccc(-c2noc([C@@H](N)CCCN)n2)cc1` displayed an inhibition in series [5] of 40%. As to `CCCCCCCCCCc1ccc(-c2cn(C)c(CCCN)n2)cc1`, the inhibition in series [5] worked out at 51%.
